According to ChEMBL document CHEMBL3272032, “Antifolate studies. Activities of 40 potential antimalarial compounds against sensitive and chlorguanide triazine resistant strains of folate-requiring bacteria and Escherichia coli” (J Med Chem, 1977):
Calls of active or inactive are those of the source. No cut-off for these calls is given here.

Key:
Enterococcus faecium [1] = assay: Antibacterial activity against chlorguanide triazine-resistant Streptococcus faecium ATCC 8043 assessed as reduction in growth in presence of 0.002 ug/ml folic acid; format: functional, organism-based
Outline: (§1)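 Folate-requiring strains grown in medium with folic acid, 0.002 µg/ml for S. faecium and 0.001 µg/ml for L. casei; P. cerevisiae given folinic acid, 0.001 µg/ml. Resistant substrains came from serial transfer in rising chlorguanide triazine, and the most resistant were used. Compounds tested up to 1000 µg/ml, or 100 µg/ml when supply was limited. Growth read as Klett turbidity; IC50 is the µM concentration giving 50% growth inhibition.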

Lacticaseibacillus casei [2] = assay: Antibacterial activity against sensitive Lactobacillus casei ATCC 7469 assessed as reduction in growth in presence of 0.001 ug/ml folic acid; format: functional, organism-based
Outline: (§2)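 Folate-requiring strains in the medium of the earlier assay method. Folic acid was 0.002 μg/ml for S. faecium and 0.001 μg/ml for L. casei. Turbidity read on a Klett-Summerson colorimeter. IC50 is the micromolar concentration reducing growth to 50% of control. Top concentration was 1000 μg/ml, or 100 μg/ml if supply was limited.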

Lacticaseibacillus casei [3] = assay: Antibacterial activity against chlorguanide triazine-resistant Lactobacillus casei ATCC 7469 assessed as reduction in growth in presence of 0.001 ug/ml folic acid; format: functional, organism-based; outline: as §1
Pediococcus [4] = assay: Antibacterial activity against sensitive Pediococcus cerevisiae ATCC 808 assessed as reduction in growth in presence of 0.001 ug/ml folinic acid; format: functional
Outline: (§3)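 P. cerevisiae grown with folinic acid at 0.001 μg/ml in the earlier-described medium. Turbidity read on a Klett-Summerson colorimeter. IC50 is the micromolar concentration reducing growth to 50% of control. Top concentration was 1000 μg/ml, or 100 μg/ml when supply was limited.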

Pediococcus [5] = assay: Antibacterial activity against chlorguanide triazine-resistant Pediococcus cerevisiae ATCC 808 assessed as reduction in growth in presence of 0.001 ug/ml folinic acid; format: functional; outline: as §1
Escherichia coli [6] = assay: Antibacterial activity against sensitive Escherichia coli ATCC 10536 assessed as reduction in growth in presence of p-aminobenzoic acid; format: functional, organism-based
Outline: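 Reversal test. Drug inhibition was challenged with PABA in Sahyun et al. medium plus 0.6% acid-hydrolyzed casein. Growth read as turbidity on a Klett-Summerson colorimeter. Scored as reversal or nonreversal of the drug inhibition.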

Plasmodium berghei [7] = assay: Antimalarial activity against Plasmodium berghei infected in sc dosed mouse assessed as active dose required to increase of 100% in mean survival time; format: functional; conditions: read-out: MED
Outline: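 Mice received a standard blood-induced P. berghei inoculum and were then treated with one subcutaneous dose of compound suspended in peanut oil. The minimum active dose is the lowest dose that raised mean survival time by 100%.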

Plasmodium berghei [8] = assay: Antimalarial activity against Plasmodium berghei infected in sc dosed mouse assessed as dose required to survivors for period of 60 days; format: functional
Outline: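 Mice infected with a blood-induced P. berghei inoculum were given one subcutaneous dose in peanut oil. Survivors at 60 days counted as cured. The minimum curative dose is the lowest dose that cured any mouse.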

Enterococcus faecium [9] = assay: Antibacterial activity against sensitive Streptococcus faecium ATCC 8043 assessed as reduction in growth; format: functional, organism-based; outline: as §1
Enterococcus faecium [10] = assay: Antibacterial activity against chlorguanide triazine-resistant Streptococcus faecium ATCC 8043 assessed as reduction in growth; format: functional, organism-based; outline: as §1
Enterococcus faecium [11] = assay: Fold increase in resistance, ratio of IC50 for chlorguanide triazine-resistant Streptococcus faecium ATCC 8043 to IC50 for sensitive Streptococcus faecium ATCC 8043; format: functional
Outline: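 Resistant S. faecium substrain raised by serial transfer in increasing chlorguanide triazine. IC50 (µM, 50% growth inhibition by turbidity) was found for resistant and parent strains in folic acid (0.002 µg/ml) medium. Fold increase taken as IC50 resistant / IC50 sensitive.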

Lacticaseibacillus casei [12] = assay: Antibacterial activity against sensitive Lactobacillus casei ATCC 7469 assessed as reduction; format: functional, organism-based; outline: as §1
Lacticaseibacillus casei [13] = assay: Antibacterial activity against chlorguanide triazine-resistant Lactobacillus casei ATCC 7469 assessed as reduction in growth; format: functional, organism-based; outline: as §1
Lacticaseibacillus casei [14] = assay: Fold increase in resistance, ratio of IC50 for chlorguanide triazine-resistant Lactobacillus casei ATCC 7469 to IC50 for sensitive Lactobacillus casei ATCC 7469; format: functional
Outline: (§4)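 Resistant substrains were made by serial transfer in rising concentrations of cycloguanil, and the most resistant isolate of each organism was used. Both strains were assayed turbidimetrically under identical conditions. FIR = IC50 of the resistant strain divided by IC50 of the sensitive parent.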

[15] = Antibacterial activity against sensitive Pediococcus cerevisiae ATCC 808 assessed as reduction; format: functional; outline: as §3
[16] = Antibacterial activity against chlorguanide triazine-resistant Pediococcus cerevisiae ATCC 808 assessed as reduction in growth; format: functional; outline: as §1
Pediococcus [17] = assay: Fold increase in resistance, ratio of IC50 for chlorguanide triazine-resistant Pediococcus cerevisiae ATCC 808 to IC50 for sensitive Pediococcus cerevisiae ATCC 808; format: functional; outline: as §4
Escherichia coli [18] = assay: Antibacterial activity against sensitive Escherichia coli ATCC 10536 assessed as reduction in growth; format: functional, organism-based
Outline: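 Growth inhibition in Sahyun et al. medium plus 0.6% acid-hydrolyzed casein. Growth read as turbidity on a Klett-Summerson photoelectric colorimeter. IC50 is the micromolar concentration giving 50% growth inhibition. Top concentration was 1000 μg/ml, or 100 μg/ml when compound was limited.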

Enterococcus faecium [19] = assay: Antibacterial activity against sensitive Streptococcus faecium ATCC 8043 assessed as reduction in growth in presence of 0.002 ug/ml folic acid; format: functional, organism-based; outline: as §2

For `Nc1nc(N)c2cc(Sc3ccc(Cl)cc3)ccc2n1`, the inhibition (Enterococcus faecium [1]) was “inactive”, the inhibition (Lacticaseibacillus casei [2]) was “inactive” and the inhibition (Lacticaseibacillus casei [3]) was “inactive”. The inhibition (Pediococcus [4]) was “inactive”, the inhibition (Pediococcus [5]) was “inactive” and the inhibition (Escherichia coli [6]) was “Active”. It also gave a minimal effective dose (Plasmodium berghei [7]) of 5 mg/kg, an MCD (Plasmodium berghei [8]) of 40 mg/kg and an IC50 (Enterococcus faecium [9]) of 1 nM. The IC50 (Enterococcus faecium [10]) was 180 nM, the “Ratio IC50” value (Enterococcus faecium [11]) was 180 and the IC50 (Lacticaseibacillus casei [12]) was 28 nM. The IC50 (Lacticaseibacillus casei [13]) was 10 nM, the “Ratio IC50” value (Lacticaseibacillus casei [14]) was 0.36 and the IC50 [15] was 28 nM. For the same molecule, the IC50 [16] was 400 nM, the “Ratio IC50” value (Pediococcus [17]) was 14.3 and the IC50 (Escherichia coli [18]) was 400 nM. For the same molecule, the inhibition (Enterococcus faecium [19]) was “inactive”.
